Experimental data published in article PMC9119696 (Nature chemical biology, 2021).
Several values for one entry are separate records, joined by “and”; a condition that tells them apart may be missing. Equal values may be shown once.

How the values were obtained:
[1] = molecular target: GST-Pin1 (Homo sapiens, UniProt Q13526); assay: Chymotrypsin-coupled PPIase activity assay; format: biochemical; conditions: read-out: apparent Ki (PPIase assay); measured at 12 h
Summary of the method: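 GST-Pin1 (50 nM) preincubated with test compound for 12 h at 4 °C in 35 mM HEPES pH 7.8, 0.2 mM DTT, 0.1 mg ml-1 BSA. Chymotrypsin (final 6 mg ml-1) was added just before starting, followed by Suc-Ala-pSer-Pro-Phe-pNA substrate.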

[2] = system: WT PATU-8988T cells; assay: 2D growth over time viability; format: cell-based; conditions: 1 μM, 6 and 8 days
Summary of the method: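 PATU-8988T cells plated at 100 per well (other lines 500), with one plate per time point (days 0, 2, 4, 6, 8). Treated the day after plating with DMSO or compound and held at 37 °C, 5% CO2. Medium plus fresh compound replaced every 48 h. CellTiter-Glo luminescence read; day 0 read before treatment. Values divided by mean day 0 reading; n = 3 biological replicates.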

[3] = system: IMR90 lung fibroblast; assay: IMR90 lung fibroblast viability; format: cell-based; conditions: IMR90 lung fibroblasts
[4] = system: c-Myc protein levels; assay: c-Myc protein level immunoblot; format: cell-based
[5] = system: Th-MYCN mice tumors; assay: Th-MYCN murine neuroblastoma model; format: in vivo
Summary of the method: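 Tumours in TH-MYCN mice monitored weekly by palpation; mice with 4–5 mm tumours were enrolled. Groups received test compound at 40 mg kg-1 by oral gavage once or twice daily, or vehicle (5% NMP, 5% kolliphor, 20% DMSO) once daily. The twice-daily arm was capped at 56 doses. Tumour volume measured by 1 Tesla MRI under isoflurane with core temperature held at 37 °C. Two-tailed Student's t test.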

[6] = system: Pin1 Cys113; assay: CITe-Id chemoproteomic cysteine profiling; format: cell-based; conditions: PATU-8988T cells, 100, 500, 1,000 nM, 5 h
Summary of the method: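 Live PATU-8988T cells exposed to test compound at 100, 500 or 1,000 nM for 5 h, then lysed. Lysates co-incubated with the desthiobiotin-tagged probe (2 µM) for 18 h. Probe-labelled cysteines were identified and quantified proteome-wide for dose-dependent competition.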

[7] = system: PC3; assay: 2D growth over time viability; format: cell-based; conditions: up to 8 days
Summary of the method: (§1)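 Cells seeded at 500 per well (PATU-8988T: 100 per well) and dosed with test compound or DMSO the next day. Kept at 37 °C, 5% CO2, with medium and compound renewed every 48 h. One plate per time point (days 0, 2, 4, 6, 8); the day 0 plate was read before dosing. Viability measured by CellTiter-Glo luminescence.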

[8] = system: PATU-8988T cells; assay: Cell cycle analysis; format: cell-based; conditions: 2.5 μM, 4 days
Summary of the method: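 PATU-8988T cells treated 4 days with DMSO (0.1%), test compound or a non-covalent analogue (each 2.5 µM), with medium replaced on day 3; run in triplicate or more. Pulsed with 10 µM BrdU for 1 h, then fixed in 70% ethanol and denatured in 2 M HCl/0.5% Triton X-100 (30 min, RT). Neutralised with 0.1 M Na2B4O7 pH 8.5 and stained overnight at 4 °C with anti-BrdU-FITC. Counterstained with propidium iodide plus RNase A (each 50 µg ml-1) and analysed by FACS.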

[9] = system: NBL-S; assay: 2D growth over time viability; format: cell-based; conditions: 2.5 μM after 8 days
Summary of the method: as §1

[10] = system: PATU-8988T Pin1 KO cells; assay: 3D Matrigel dome antiproliferative assay; format: cell-based; conditions: 1 μM, 9-day treatment
Summary of the method: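 1,000 cells per Matrigel dome, one dome per well, left 15 min at 37 °C to solidify. Medium with test compound renewed every 3 days. After 9 days, 3D CellTiter-Glo was added and the plate shaken 1 h at room temperature before reading luminescence. n = 9 biological replicates per condition.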

[11] = system: KPC mouse-derived pancreatic cancer cells in B6 mice; assay: KPC orthotopic pancreatic cancer mouse model; format: in vivo; conditions: for survival: n = 8
Summary of the method: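 Pancreatic cancer cells from a KPC mouse (Pdx1-Cre, lsl-KrasG12D/+, lsl-tp53R172H/+) transplanted orthotopically into the pancreatic tail of B6 mice. Daily IP dosing with vehicle or test compound at 20 or 40 mg kg-1 began one week later. Mice were euthanised when the largest control tumour reached 2 cm in length, and tumours were collected and measured.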

[12] = system: Myc transcriptional activity in HEK293 cells; assay: Myc luciferase reporter assay; format: cell-based; conditions: 2 μM, 48 h, cotransfected Pin1
Summary of the method: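 HEK293 cells (DMEM, 10% FBS, 2.5 mM L-glutamine, nonessential amino acids) grown in six-well plates to 80% confluence. Lipofected with 4× E-box-luciferase and Pin1-Flag plasmids plus β-galactosidase as internal control. Compound added at transfection; cells harvested 48 h later. Cells lysed, sonicated and cleared before luciferase read-out.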

[13] = system: radioresistant HeLa cells; assay: Radiosensitization AlamarBlue viability assay; format: cell-based; conditions: 7.5 Gy IR
Summary of the method: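 HeLa cells seeded at 200 per well. Treated with compound 16 h later, then given 7.5 Gy X-ray 1 h after treatment. AlamarBlue (10% final) added 3 days post-irradiation. Absorbance read at 570 nm, 600 nm reference, 4 days post-irradiation. Background taken from cell-free wells; % survival set against DMSO-treated, nonirradiated controls.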

[14] = system: transplanted neuroblastoma cells in zebrafish embryos; assay: Zebrafish neuroblastoma allograft transplant model; format: in vivo; conditions: 100 μM in fish water, 5 days
Summary of the method: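 Neuroblastoma cells obtained by dicing 4-month-old Tg(dβh:MYCN;dβh:EGFP) fish in PBS and transplanted into embryos. Live fish imaged under identical conditions. Tumour burden quantified as the area of EGFP-fluorescent tumour mass.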

[15] = system: Pin1; assay: Live cell competition pulldown; format: cell-based
Summary of the method: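 2.5 million cells per 10-cm plate, dosed next day with DMSO or test compound (5 h, or as indicated). Cells washed in cold PBS, scraped and lysed in HEPES pH 7.4/NP-40 buffer with TCEP. Lysate (500 µg) incubated with desthiobiotin probe (1 µM, 1 h, 4 °C), then streptavidin agarose (1.5 h, 4 °C). Pin1 pulldown detected by immunoblot.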

[16] = system: PINN1, the worm Pin1 homolog; conditions: cited from earlier work

Chain of GST-Pin1 (Q13526 whole entry): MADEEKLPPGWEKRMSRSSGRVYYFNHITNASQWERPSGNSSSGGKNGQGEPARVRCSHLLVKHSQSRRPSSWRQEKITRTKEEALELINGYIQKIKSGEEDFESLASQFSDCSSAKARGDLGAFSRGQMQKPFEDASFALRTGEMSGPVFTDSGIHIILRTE

CC(C)(C)CN(C(=O)CCl)C1CCS(=O)(=O)C1 (centres unmarked) [Sulfopin]
Ki [1]: 211 nM | effect on cellular viability [2]: significant effect on cellular viability after 6 and 8 days | no toxicity up to (IMR90 viability) [3]: > 25 µM | c-Myc protein levels [4]: increased c-Myc protein levels | average increase in survival ([5]; 40 mg kg^−1 BID oral gavage): 28 days | mice with actual reduction in tumor size (MRI) ([5]; 40 mg kg^−1 BID, 7-day treatment, n = 6): five out of six | average increase in survival ([5]; 40 mg kg^−1 QD oral gavage): 10 days | cysteines with dose-dependent competition (of 162 labeled by Sulfopin-DTB) [6]: only Pin1 Cys113 | antiproliferative effect (growth over time) [7]: only slight effects | cells in G1 phase [8]: increased the number of cells found in G1 phase | cells in S phase [8]: reduced the percentage of cells in S phase | antiproliferative effect (growth over time) [9]: significant viability effects | antiproliferative activity in 3D Matrigel domes [10]: no effects observed | survival ([11]; 20 mg kg^−1 daily): 37.5 days | average tumor volume ([11]; 40 mg kg^−1 daily IP, 27 days, n = 4): 1,210.91 cm^3 | survival ([11]; 40 mg kg^−1 daily): 48.125 days | average increase in survival ([11]; 40 mg kg^−1 versus control): 18.125 days and 18 days | relative luciferase activity (Myc reporter) [12]: significant reduction in relative luciferase activity | resensitization to irradiation [13]: significantly resensitized them to irradiation in a dose-dependent manner | eGFP-labeled tumor mass size [14]: decreased in size | time to complete Pin1 engagement ([15]; 1-μM treatment, PATU-8988T cells): ≤ 4 h | concentration fully engaging Pin1 ([15]; HCT116 cells, 5 h): 0.5 µM | concentration of maximal Pin1 engagement ([15]; PATU-8988T and HCT116 cells, 5 h): 0.5 to 1 µM | concentration fully engaging Pin1 ([15]; PATU-8988T cells, 5 h): 1 µM | Pin1 engagement after 72 h ([15]; PATU-8988T or HCT116 cells, 72 h): > 50% | inhibition of PINN1 in Caenorhabditis elegans [16]: inhibited PINN1
